Results: ChEMBL document CHEMBL1144116, “Tanikolide, a toxic and antifungal lactone from the marine cyanobacterium Lyngbya majuscula” (J Nat Prod, 1999)
In brackets after ≈: the same amount, converted by molar mass. Activity calls are given as the source filed them. No cut-off for these calls is given here.

Columns and labels:
Bacillus subtilis = assay: Antibacterial activity against Bacillus subtilis ATCC 6051 at 100 ug/disk by paper disk agar plate method; assay type: functional, organism-based
Procedure, shortened: (§1)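 Paper disk-agar plate diffusion with 6 mm paper disks, each loaded with 100 µg of sample. Activity is read as the diameter of the zone of inhibition around the disk.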

Pseudomonas aeruginosa = assay: Antibacterial activity against Pseudomonas aeruginosa ATCC 10145 at 100 ug/disk by paper disk agar plate method; assay type: functional, organism-based; procedure, shortened: as §1
Staphylococcus aureus = assay: Antibacterial activity against Staphylococcus aureus ATCC 12600 at 100 ug/disk by paper disk agar plate method; assay type: functional, organism-based; procedure, shortened: as §1
Escherichia coli = assay: Antibacterial activity against Escherichia coli ATCC 11775 at 100 ug/disk by paper disk agar plate method; assay type: functional, organism-based; procedure, shortened: as §1
[1] = system: Salmonella enterica subsp. enterica; assay: Antibacterial activity against Salmonella choleraesuis subsp. choleraesuis ATCC 14028 at 100 ug/disk by paper disk agar plate method; assay type: functional, organism-based
Procedure, shortened: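 Standard paper sensitivity disk-agar plate method with 6 mm disks. Read-out is the diameter of the inhibition zone around the disk.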

Candida albicans = assay: Antifungal activity against Candida albicans ATCC 14053 at 100 ug/disk by paper disk agar plate method; assay type: functional; procedure, shortened: as §1
Carassius auratus [2] = assay: Toxicity against Carassius auratus; assay type: organism-based; details: in vivo
Procedure, shortened: (§2)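 Single goldfish (Carassius auratus) per vessel in 50 mL distilled H2O, with sample dilutions added in 50 µL EtOH. Each fish is observed for 1 h. Samples and controls are run in duplicate.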

[3] = Toxicity against Artemia salina after 24 hrs; assay type: organism-based; details: in vivo, read-out: LD50
Procedure, shortened: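 About 15 hatched Artemia salina in ca. 0.5 mL seawater per well with sample in 50 µL EtOH plus 4.5 mL artificial seawater (total ca. 5 mL), several concentrations, duplicate samples and controls. After 24 h at 28 °C, live and dead shrimp counted under dissecting light microscope.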

Biomphalaria glabrata = assay: Molluscicidal activity against Biomphalaria glabrata at 10 mg/mL after 24 hrs; assay type: functional; details: read-out: LD50 (the source's name)
Procedure, shortened: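 Test snails: Biomphalaria glabrata. Sample stock solutions (10 mg/mL in EtOH) diluted in 10 mL distilled H2O. Snails observed after 24 h and scored dead when no heart beat was detected by dissecting light microscopy.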

Carassius auratus [4] = assay: Norcotic effect against Carassius auratus at 10 ug/mL after 1 hr; assay type: ADME, organism-based; details: in vivo; procedure, shortened: as §2

| SMILES | Activity (Bacillus subtilis) | Activity (Pseudomonas aeruginosa) | Activity (Staphylococcus aureus) | Activity (Escherichia coli) | Activity [1] | Activity (Candida albicans) | Activity (Carassius auratus [2]) | LC50 at 24 h [3] | LC50 (Biomphalaria glabrata) | Activity (Carassius auratus [4]) | zone of inhibition at 100 µg/disc (Candida albicans; read-out: IZ) |
| --- | --- | --- | --- | --- | --- | --- | --- | --- | --- | --- | --- |
| CCCCCCCCC[C@@]1(CO)CC[C@@H](C)C(=O)O1 | inactive | inactive | inactive | inactive | inactive | inactive | – | – | – | – | – |
| CCCCCCCCCCC[C@]1(CO)CCCC(=O)O1 [TANIKOLIDE] | inactive | inactive | inactive | inactive | inactive | – | Non-toxic | 3.6 µg/mL (≈ 12.7 µM) | 9 µg/mL (≈ 31.6 µM) | Toxic | 13 mm |
